The structures appear in SMILES notation. About 460 (18%) of roughly 2,500 compounds were called active. Not all results are given here. Values without a mark were called inactive.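 Rule for the calls: active = mean activation above a cutoff of low control average plus 3 SD from the earlier screen (cut at about 12% in these data); inactive = the rest.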

The nature of the assay: IANBD-channel fluorescence artefacts in buffer – biochemical, artefact control for cardiac RTF calcium sensitizer project, confirmation (AID 504382). Particulars: IANBD fluorescence interference counterscreen, EC20 Ca2+, at 7.2 µM, hits give high values, scaled: EC20 calcium 0, EC100 calcium 100. Summed up: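 timing = compound incubation 15 min at 25 °C before fluorescence reading | technique = fluorescence at 480 nm excitation, 540 nm emission | evaluation = interference relative to controls | replication = triplicate wells per compound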
As to `COc1ccccc1C(=O)NNC(=O)CCCN1C(=O)/C(=C/c2cccs2)SC1=S`, the fluorescence artifact activation was -0.02%. As for `O=C1c2cccc3cccc(c23)C(=O)N1CC1CCN(S(=O)(=O)c2ccc(F)cc2)CC1`, the figure is 34.6% (active).

For `O=C(NCc1cccc(C(F)(F)F)c1)c1cccc2c1C(=O)c1ccc(N3CCC(Cc4ccccc4)CC3)cc1S2(=O)=O`, the fluorescence artifact activation is 0.26%. As for `COC(=O)c1ccccc1NC(=O)[C@@H]1CCC(=O)N1C1OC(=O)c2c1ccc(OC)c2OC` (some centres undefined), the figure is 0.09%; as for `CCOC(=O)c1c(C)oc2c1c(C=NCCO)c(O)c1ccccc12`, 0.07%; as for `COCCNC(=O)c1c(CS(=O)(=O)c2ccccc2)noc1C(=O)NCc1ccccc1`, -0.04%. Consider `Cc1c(/C=N/O)c2ccccn2c1C=O`, for which the fluorescence artifact activation is 0.97%. In the case of `Cc1occc1C(=O)N=Nc1c(O)n(C)c2ccccc12` it was 2.27%; in that of `COc1ccc(C2NN=C(c3c[nH]c4ccccc34)C2O)cc1` (centres undefined), 8.63%. In the case of `O=C(/C=C/c1cccc(F)c1)Nc1cc(S(=O)(=O)N2CCOCC2)ccc1N1CCCC1` it was 0.02%; in that of `COc1ccc(-n2nnnc2SCC(=O)c2cc3ccccc3o2)cc1`, 12.4% (active). As to `O=C(CC1CCCC1)N1CCN(S(=O)(=O)c2ccccc2)CC1`, the fluorescence artifact activation is 0.13%. For `Cc1ncoc1C(=O)N1CCc2c([nH]c3ccccc23)C1C(C)(C)C` (centres undefined), the fluorescence artifact activation was 0.21%.

For `CC(=O)[C@H]1[C@H](C#N)C[C@H]2[C@@H]3CC=C4C[C@@H](O)CC[C@]4(C)[C@H]3CC[C@@]21C`, the fluorescence artifact activation was 10.9%. Consider `COc1cc(NC(=O)CSc2nc3ccccc3n2-c2ccccc2)c(C)cc1[N+](=O)[O-]`, for which the fluorescence artifact activation was 0.03%. Consider `NC(=O)c1c(NC(=O)c2ccccc2)sc2c1CCN(Cc1ccccc1)C2`, for which the fluorescence artifact activation is 37.1% (active).

On to `COCCn1c(=O)c2ccccc2c2ccccc2c1=O`, for which the fluorescence artifact activation was 17.2% (active). As for `CC(C)OC(=O)CN1C(=O)S/C(=C/c2ccc(N3CCCCC3)o2)C1=O`, the figure is 0.64%; as for `O=C(c1ccncc1)N(Cc1ccccc1)Cc1nc2ccccc2c(=O)[nH]1`, 0.03%; as for `COc1cccc(/C(O)=C/c2nc3ccc(C(=O)NCCc4ccc(Cl)cc4)cc3[nH]c2=O)c1`, 0.43%. As for `Cc1c(O)c2c3c(cccc3c1O)C(=O)N(c1ccccc1)C2=O`, the figure is 6.04%. As for `COc1cc(C(=O)NCc2nnc(SCC(=O)Nc3ccc4c(c3)OCO4)o2)cc(OC)c1OC`, the figure is 35.2% (active); as for `O=C(O)CSc1nc2ccccc2nc1Cc1ccccc1F`, 163% (active); as for `O=C(COC(=O)c1cc(-c2cccc3ccccc23)nc2ccccc12)NC1CCS(=O)(=O)C1` (centres undefined), 0.37%.

Consider `COc1ccc(N2CC(C(=O)Nc3nc(-c4ccccc4)c(C(C)=O)s3)CC2=O)c(OC)c1` (centres undefined), for which the fluorescence artifact activation was 0.16%.

For `O=C1CCC[C@@H]2Cc3nc4ccc(O)cc4cc3[C@@H]3CCN1[C@H]23`, the fluorescence artifact activation was 1.03%. As for `CCOC(=O)C1=C(C)N=c2s/c(=C/c3ccc(OCC(=O)O)cc3)c(=O)n2C1c1ccc(SC)cc1` (centres undefined), the figure is 0.15%; as for `O=C(N/N=C/c1cccc([N+](=O)[O-])c1)c1cnccn1`, -0.02%.

For the compound `COc1ccccc1/C=C/C=C1\Oc2c(ccc(O)c2CN(C)C)C1=O`, the fluorescence artifact activation is 5.64%. As for `CN(CC(=O)N1CCN(c2ncccn2)CC1)S(=O)(=O)c1ccc(Cl)cc1`, the figure is 0%; as for `Cc1cccc(-n2c(C)cc(C=C3C(=O)c4ccccc4C3=O)c2C)c1`, -0.01%. As for `Cc1cc(C)c(S(=O)(=O)Nc2ccc3[nH]c(=O)[nH]c3c2)c(C)c1`, the figure is 3.79%. In the case of `COc1ccccc1N1CCN(C(=O)c2cn(-c3ccccc3)nc2-c2cccnc2)CC1` it was 0.33%; in that of `CCN(CC)c1ccc2cc(C(=O)NCc3ccc(F)cc3)c(=N)oc2c1`, 17.9% (active); in that of `CCN1/C(=C\c2ccc3ccccc3[n+]2CC)Sc2cc(C)ccc21`, 20.2% (active).

Turning to `CC(C)NC(=O)/C(C#N)=C\c1ccc(N(C)C)o1`, the fluorescence artifact activation is 48.4% (active). In the case of `CC1=C(C(=O)N(C)C)C(c2ccc(C)s2)NC(=S)N1` (centres undefined) it was 0.26%.

For `COC(=O)C1=C(CSc2nc3c(cc2C#N)CN(C)CC3)OC(N)=C(C#N)C1c1ccccc1F` (centres undefined), the fluorescence artifact activation is 3.38%. In the case of `Cc1ccc(S(=O)(=O)c2cccc(S(=O)(=O)N3CCOCC3)c2)cc1S(=O)(=O)N1CCOCC1` it was 6.87%; in that of `N#C/C(=C/c1ccc(N2CCOCC2)o1)C(=O)N1CCOCC1`, 0.41%; in that of `Cn1nc(NC(=O)C2CCC2C(=O)O)c2c(F)cccc21` (centres undefined), 7.56%. In the case of `FC(F)(F)c1ccc(-c2nc(=S)[nH][nH]2)cc1` it was -0.01%. On to `Cc1ccc2nc3nc(NCC4CCCO4)c(C(=O)NC4CCCC4)cc3c(=O)n2c1` (centres undefined), for which the fluorescence artifact activation is 0.12%. As for `CCOC(=O)/C(=C/C=C1\Sc2cc(C)c(C)cc2N1CC)C(C)=O`, the figure is 0.02%; as for `O=C(CSc1nc2ccccc2s1)c1cc2ccccc2o1`, 6.22%.

With `CC1(C)CC(=O)C2=C(C1)OC(N)=C(C#N)C21CCN(Cc2ccccc2)CC1`, the fluorescence artifact activation was 0.25%.

Regarding `Cc1noc(C)c1C(=O)Nc1nc2ccccc2s1`, the fluorescence artifact activation is 38.5% (active). In the case of `CCN(CC)c1ccc(/C=C(/C#N)C(=O)NC(C)C)o1` it was 0.06%. With `CCN(CC)c1ccc(/C=C/c2cccc[n+]2C)c(OC)c1`, the fluorescence artifact activation is 22.6% (active). As for `O=C(c1ccc(Cl)cc1)n1cnc2ccccc21`, the figure is 0.21%. As to `CCOc1cc(/C=C2\N=C(SC(C)C(N)=O)N(c3ccc(OC(F)F)cc3)C2=O)ccc1O` (centres undefined), the fluorescence artifact activation was 3.79%. In the case of `O=C(NCc1ccco1)C1CCC(N2C(=O)C3C4CCC(C4)C3C2=O)CC1` (centres undefined) it was 0.07%. In the case of `O=C(NC1CCCCC1)c1cccc2c1C(=O)c1ccc(N3CCC(Cc4ccccc4)CC3)cc1S2(=O)=O` it was 0.54%. As for `CN(C)CCCN1C(=O)c2cccc3c([N+](=O)[O-])ccc(c23)C1=O`, the figure is 14.2% (active); as for `CCCN1C(=O)c2ccccc2NC1c1ccc(O)c(OCC)c1` (centres undefined), 2.14%. For `N=c1n(Cc2ccccc2)c2ccccc2n1CC(O)c1ccco1` (centres undefined), the fluorescence artifact activation was 7.18%. As for `N#C/C(=C/c1ccc(N2CCCCC2)o1)C(=O)NCCc1c[nH]c2ccccc12`, the figure is 12.8% (active); as for `CCCCC1OC2(C)OC(=N)C1(C#N)C(C#N)(C#N)C2c1ccccc1` (centres undefined), 0.23%; as for `COc1ccccc1CNC(=O)COC(=O)c1cccc(S(=O)(=O)N2CCOCC2)c1`, 0.16%. In the case of `NC(=O)NNC1=Nc2cccc3cccc1c23` it was 1.01%; in that of `COc1ccc(-c2c(C#N)c(N)nc3sc(C(=O)c4ccccc4)c(N)c23)cc1`, 0.01%.

For the compound `O=C1NC2=C(C(=O)CCC2)C(c2ccccc2Cl)N1` (centres undefined), the fluorescence artifact activation was 0.2%. In the case of `CN1CCC/C1=C/C=C1\SC(=S)NC1=O` it was 0.02%.

As to `COc1ccc(-[n+]2c(C)cc(/C=C3\Sc4ccccc4N3C)cc2C)cc1`, the fluorescence artifact activation is 50.7% (active). In the case of `Cn1c(=O)c2c(nc(NCCNC(=O)c3ccco3)n2Cc2ccccc2Cl)n(C)c1=O` it was 0.11%; in that of `CN(C)c1ccc(/C=C2\NC(=S)N(Cc3ccccc3)C2=O)cc1`, 91.1% (active); in that of `COc1ccc(N=Cc2c(O)c3ccccc3n2C(C)=O)cc1`, 1.91%.

With `O=C(c1ccc(COc2ccccc2Br)o1)N1N=C(C(F)F)CC1(O)C(F)F` (centres undefined), the fluorescence artifact activation was 8.57%. In the case of `CCN1/C(=C/c2ccc3cc(C)ccc3[n+]2CC)Sc2cc(C)ccc21` it was 0.41%; in that of `COc1cc([N+](=O)[O-])ccc1NC(=O)COC(=O)c1n[nH]c2ccccc12`, 0.03%; in that of `COc1ccc(NC(=O)Nc2cccnc2)c(OC)c1`, 0.16%. In the case of `C[n+]1ccc(/C=C/c2c[nH]c3ccccc23)cc1` it was 57.3% (active). As to `CC(=O)Nc1sc2c(c1-c1nc3ccccc3s1)CN(C(C)C)CC2`, the fluorescence artifact activation is -0.08%. In the case of `CS(=O)(=O)N(CC(=O)NCCSCc1ccccc1)c1ccccc1` it was 0.13%; in that of `Cc1oc(-c2cc3c(cc2Cl)OCO3)nc1CN1CCCC(C(=O)N2CCOCC2)C1` (centres undefined), 190% (active).

For the compound `C=CC[C@@H](CC(=O)N(CCO)Cc1ccccc1)C(=O)N[C@@H](COC(=O)[C@@H](CC=C)Cc1ccc(F)cc1)Cc1ccccc1`, the fluorescence artifact activation was 0.09%. As for `Cc1c(O)ccc(/C(Cc2ccc3ccccc3n2)=N\N)c1O`, the figure is -0.02%; as for `CCCN1CCc2c(sc(NC(=S)NC(=O)c3ccccc3)c2C#N)C1`, 11.1%. As for `Cc1c(Cl)c([N+](=O)[O-])nn1CC(=O)N1CCN(C23CC4CC(CC(C4)C2)C3)CC1`, the figure is 0.69%; as for `CC(=O)NN1C(=O)/C(=C\c2ccc(O)cc2)SC1=S`, 0.69%; as for `CCN1/C(=C\c2ccc3cc(C)ccc3[n+]2CC)Sc2cc(C)c(C)cc21`, 0.1%.

In the case of `O=C(N/N=C/c1sc2ccccc2c1O)c1ccccc1`, the fluorescence artifact activation is 9.97%. In the case of `CCOC(=O)C1CCCN(C2=NC(=O)/C(=C/c3ccc(N(C)C)cc3)S2)C1` (centres undefined) it was 0.84%; in that of `COc1cc(/C=C2\N=C3CCCCCN3C2=O)ccc1O`, -0.06%. Consider `CCN(CC)c1ccc2cc(-c3nc(-c4cc5ccccc5oc4=O)cs3)c(=O)oc2c1`, for which the fluorescence artifact activation is -0.03%. As for `C=CCNc1oc(COc2ccc(C)cc2)nc1C#N`, the figure is 3.74%. As for `O=C(C1=C[C@@H](c2ccc(Br)cc2)C[C@@H](OCc2ccc(CO)cc2)O1)N1CCN(Cc2ccc3c(c2)OCO3)CC1`, the figure is 0.02%; as for `Cc1cc(C=C2C(=O)CCCC2=O)c(C)n1-c1ccccc1`, 0.05%. As for `CN(N=Nc1ccc([N+](=O)[O-])cc1)c1ccccc1`, the fluorescence artifact activation is 7.25%. In the case of `O=C(COc1ccccc1F)NC1CC1` it was 10.7%.

As for `COc1ccc(-c2nnc(-c3cccnc3)o2)cc1`, the fluorescence artifact activation is 15.1% (active). With `CN1CCC[C@@H]1CCNC(=O)c1cccc2c1C(=O)c1ccc(N3CCCC3)cc1S2(=O)=O`, the fluorescence artifact activation was -0.09%. As for `CCOC(=O)CCc1c(C)nc(-n2[nH]c(C)c(CCO)c2=O)[nH]c1=O`, the fluorescence artifact activation is 0.03%. For `CN(C)CCNC(=O)c1c(CSc2ccc(Cl)cc2)noc1C(=O)NCc1ccccc1`, the fluorescence artifact activation was 0.05%.

These data come from PubChem BioAssay AID504382 (The Scripps Research Institute Molecular Screening Center, 2011).
